# In article PMC4643417 (Leukemia & lymphoma, 2015):
# Columns and labels:
# BCL2 = details: statement in discussion; cited from earlier work
# BCLXL = details: statement in discussion; cited from earlier work
# [1] = tested on: patients with previously untreated CLL; design: species or system human; details: in vivo
# [2] = Navitoclax plasma pharmacokinetics; type: in vivo, human; details: for AUC / Cmax / Tmax: human, plasma, po
# [3] = tested on: patients with relapsed/refractory CLL; details: phase 1 study, single-agent navitoclax; cited from earlier work
# [4] = tested on: patients with previously untreated CLL; assay: Phase 2 randomized three-arm trial: investigator-assessed best response; type: in vivo, human
# Method in brief: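 Open-label multicenter trial, randomized 1:1:1 and stratified by Binet stage and del(17p)/del(11q) (interphase FISH on marrow aspirates). Rituximab 375 mg/m2 week 1, then 500 mg/m2 weekly weeks 2–8, alone or with oral navitoclax (100 mg daily lead-in week, then 250 mg daily for 12 weeks). Investigator response by updated iwCLL at week 12, then every 12 weeks. ORR (CR+PR) with 95% CI; PFS by Kaplan–Meier.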
# [5] = tested on: patients with CLL, BCL2 protein low or high subgroups; assay: Association of baseline BCL2 protein expression; type: in vivo, human; details: arm A (n = 24) / arms B + C pooled (n = 31)
# Method in brief: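 Baseline bone marrow aspirates (optional consent), fresh: intracellular BCL2 staining by flow cytometry at a central lab within 72 h of collection, gated on CD19/CD5-positive CLL cells. Low/high subgroups split at median expression. Rituximab 375 mg/m2 week 1, then 500 mg/m2 weekly weeks 2–8, ± oral navitoclax (100 mg/day lead-in, then 250 mg/day). Odds ratios of objective response by logistic regression.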
# [6] = in vivo
# [7] = ITT population, arm A (n = 40) / arm B (n = 38; navitoclax 12 weeks)
# [8] = patients with del(17p), arm A (n = 11) / arm B (n = 12; navitoclax 12 weeks)
compound,measurement,setting,value
CC1(C)CCC(CN2CCN(c3ccc(C(=O)NS(=O)(=O)c4ccc(NCC5CCOCC5)c([N+](=O)[O-])c4)c(Oc4cnc5[nH]ccc5c4)c3)CC2)=C(c2ccc(Cl)cc2)C1 [ABT-199],Affinity for BCL2,BCL2,very high affinity
same,BCLXL inhibition,BCLXL,effectively no BCLXL inhibition
CC1(C)CCC(c2ccc(Cl)cc2)=C(CN2CCN(c3ccc(C(=O)NS(=O)(=O)c4ccc(N[C@H](CCN5CCOCC5)CSc5ccccc5)c(S(=O)(=O)C(F)(F)F)c4)cc3)CC2)C1 [navitoclax],Discontinuation of navitoclax due to hyperbilirubinemia,[1]; human,1 n
same,Discontinuation of navitoclax due to neutropenia,[1]; human,1 n
same,Discontinuation of navitoclax due to pain,[1]; human,1 n
same,Discontinuation of navitoclax due to reaction to the infusion of rituximab,[1]; human,1 n
same,Discontinuation of navitoclax due to serum sickness,[1]; human,1 n
same,Discontinuation of navitoclax due to thrombocytopenia,[1]; human,1 n
same,"Patients who discontinued navitoclax due to an AE, total",[1]; human,12 patients
same,Incidence of SAEs compared to patients treated with rituximab alone,[1],not increased
same,Reports of bleeding,[1],a single AE of self-limited epistaxis
same,Time of maximum navitoclax concentration (Cmax) after oral administration,[2],approximately 6 h
same,AUC,[2]; 100 mg,10500 ± 4100 ng·h/mL
same,Cmax,[2]; 100 mg,2300 ± 900 ng/mL
same,Tmax,[2]; 100 mg,6 h
same,AUC,[2]; 250 mg,61200 ± 31200 ng·h/mL
same,Cmax,[2]; 250 mg,3700 ± 2000 ng/mL
same,Tmax,[2]; 250 mg,6.1 h
same,Overall response rate (ORR),[3],35%
rituximab,Best response: Missing,[4]; [7],3 (8) n (%)
same,Complete response (CR),[4]; [7],0 (0) n (%)
same,Partial response (PR),[4]; [7],14 (35) n (%)
same,Progressive disease,[4]; [7],2 (5) n (%)
same,Stable disease,[4]; [7],21 (53) n (%)
same,"Overall response rate (complete [CR] and partial [PR]), investigator-assessed",[4]; arm A / arm B (navitoclax daily for 12 weeks),35%
same,Best response: Missing,[4]; [8],0 (0) n (%)
same,Complete response (CR),[4]; [8],0 (0) n (%)
same,Partial response (PR),[4]; [8],2 (18) n (%)
same,Progressive disease,[4]; [8],1 (9) n (%)
same,Stable disease,[4]; [8],8 (73) n (%)
same,Anemia/worsening of anemia,[1],2 (5) n (%)
same,Any AEs,[1],33 (87) n (%)
same,Any SAEs,[1],5 (13) n (%)
same,Asthenia,[1],0 (0) n (%)
same,Chills,[1],0 (0) n (%)
same,Diarrhea,[1],0 (0) n (%)
same,GI and abdominal pain,[1],0 (0) n (%)
same,Grade 5 AEs,[1],3%
same,Hyperbilirubinemia,[1],0 (0) n (%)
same,Leukopenia,[1],1 (3) n (%)
same,Liver enzyme increase,[1],0 (0) n (%)
same,Neutropenia,[1],3 (8) n (%)
same,Patients who withdrew from study due to AEs,[1],0 [0%] n [%]
same,Respiratory tract infection,[1],3 (8) n (%)
same,Thrombocytopenia,[1],0 (0) n (%)
same,Vascular hypertensive disorders (hypertension),[1],0 (0) n (%)
same,Best response PR,[5],6 (43%) n (%)
same,Best response SD or PD,[5],8 (57%) n (%)
same,Effect of navitoclax on the PK of rituximab,[6],does not affect the PK of rituximab
same,"Week 8 rituximab concentration, post-infusion",[6],576 ± 264 (n = 33) μg/mL
same,"Week 8 rituximab concentration, pre-infusion",[6],296 ± 175 (n = 33) μg/mL
